Results reported in ChEMBL document CHEMBL3804788, “The design of 8-hydroxyquinoline tetracyclic lactams as HIV-1 integrase strand transfer inhibitors” (Eur J Med Chem, 2016).
In brackets after ≈: the same amount, converted by molar mass.

Tests used:
[1] = tested on: Human immunodeficiency virus type 1 integrase (Human immunodeficiency virus 1), Q7ZJM1 [Q148K]; assay: (§1) Inhibition of pseudotype HIV1 integrase Q148K mutant strand transfer activity in HIV1 infected human CIP4 cells assessed as ratio of IC50 for pseudotype HIV1 integrase Q148K mutant strand transfer activity to IC50 for pseudotype HIV1 integrase strand transfer activity after 2 days by luciferase reporter gene assay; type: cell-based
[2] = Cytotoxicity against human CIP4 cells; type: cell-based
[3] = tested on: Human immunodeficiency virus type 1 integrase (Human immunodeficiency virus 1), Q7ZJM1 [G140S,Q148H]; assay: as §1, with “G140S/Q148H double” for “Q148K”; type: cell-based
[4] = target: Human immunodeficiency virus type 1 integrase (Human immunodeficiency virus 1) (UniProt Q7ZJM1); assay: Ratio of IC50 for pseudotype HIV1 integrase strand transfer activity in presence of 40% human serum albumin to IC50 for pseudotype HIV1 integrase strand transfer activity
Outline: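 Single-round assay with a self-inactivating pseudotyped HIV (PHIV) lentiviral luciferase vector. CIP4 cells (2 × 10^4/well) were infected with enough PHIV to give about 50,000 relative light units. Cells were incubated 2 days with compound at varying concentrations, with or without 40% human serum albumin. Infection was read as luciferase luminescence (Steady-Glo). Serum shift is the IC50 with albumin divided by the IC50 without.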

[5] = Total clearance in iv or po dosed beagle dog after 24 hrs by LC-MS/MS analysis; type: ADME, organism-based, Canis lupus familiaris; conditions: in vivo
[6] = Total clearance in Sprague-Dawley rat at 1 mg/kg, iv or 5 mg/kg, po after 24 hrs by LC-MS/MS analysis; type: ADME, organism-based; conditions: in vivo
[7] = Half life in Sprague-Dawley rat at 1 mg/kg, iv or 5 mg/kg, po by LC-MS/MS analysis; type: ADME, organism-based; conditions: in vivo
[8] = Oral bioavailability in Sprague-Dawley rat at 5 mg/kg after 24 hrs by LC-MS/MS analysis; type: ADME, organism-based; conditions: in vivo
[9] = Half life in iv or po dosed beagle dog by LC-MS/MS analysis; type: ADME, organism-based, Canis lupus familiaris; conditions: in vivo
[10] = Oral bioavailability in beagle dog after 24 hrs by LC-MS/MS analysis; type: ADME, organism-based, Canis lupus familiaris; conditions: in vivo
[11] = Apparent permeability of compound; type: physicochemical; conditions: not told
[12] = Intrinsic aqueous solubility of compound by chemiluminescent nitrogen detection method; type: physicochemical; conditions: buffer
Rattus norvegicus = assay: Total clearance in Sprague-Dawley rat at 1 mg/kg, iv or 5 mg/kg, po after 24 hrs by LC-MS/MS analysis relative to hepatic blood flow; type: ADME, organism-based, Liver; conditions: in vivo
Canis familiaris = assay: Total clearance in iv or po dosed beagle dog after 24 hrs by LC-MS/MS analysis relative to hepatic blood flow; type: ADME, organism-based, Canis lupus familiaris, Liver; conditions: in vivo

O=C(NCc1ccc(F)cc1)c1cn2c(c(O)c1=O)C(=O)N1CCCO[C@H]1C2 showed a Ratio IC50 [1] of 2.4.

For NC(=O)c1c2c(c(O)c3ncc(Cc4cccc(Cl)c4F)cc13)C(=O)N1CCCC[C@@H]21, the CC50 [2] was 5.18 µM, the Ratio IC50 [1] was 0.1 and the Ratio IC50 [3] was 3.7.

Work on N#Cc1c2c(c(O)c3ncc(Cc4cccc(Cl)c4F)cc13)C(=O)N1CCCC[C@@H]21 yielded a CC50 [2] of 3.36 µM, a Ratio IC50 [1] of 17 and a Ratio IC50 [3] of 93.

In the case of NC(=O)c1c2c(c(O)c3ncc(Cc4cccc(Cl)c4F)cc13)C(=O)N1CCC[C@H]1C2, the CC50 [2] is reported as 36.8 µM, the Ratio IC50 [1] is reported as 0.6 and the Ratio IC50 [3] is reported as 2.6.

Work on N#Cc1c2c(c(O)c3ncc(Cc4cccc(Cl)c4F)cc13)C(=O)N1CCCC[C@H]21 yielded a CC50 [2] of 7.05 µM, a Ratio IC50 [1] of 8.8 and a Ratio IC50 [3] of 17.

With NC(=O)c1c2c(c(O)c3ncc(Cc4cccc(Cl)c4F)cc13)C(=O)N1CCC[C@@H]1C2 the CC50 [2] was 21.1 µM, the Ratio IC50 [1] was 0.6 and the Ratio IC50 [3] was 0.4.

Work on N#Cc1c2c(c(O)c3ncc(Cc4cccc(Cl)c4F)cc13)C(=O)N1CCC[C@H]21 yielded a CC50 [2] of 7.27 µM, a Ratio IC50 [1] of 216 and a Ratio IC50 [3] of 456.

Cn1c(=O)c(C(=O)NCCO)c(O)c2ncc(Cc3ccc(F)cc3)cc21 gave a Ratio IC50 [1] of 40.

Molecule N#Cc1c2c(c(O)c3ncc(Cc4cccc(Cl)c4F)cc13)C(=O)N1CCCN1C2 has a Ratio IC50 [4] of 188, a Ratio IC50 [1] of 1.3 and a Ratio IC50 [3] of 8.

Molecule O=C1c2c(cc3cc(Cc4cccc(Cl)c4F)cnc3c2O)CN2CCCN12 has a Ratio IC50 [4] of 9, a Ratio IC50 [1] of 0.4 and a Ratio IC50 [3] of 2.3.

With N#Cc1c2c(c(O)c3ncc(Cc4cccc(Cl)c4F)cc13)C(=O)N1CCC[C@@H]21 the CC50 [2] was 1.83 µM, the Ratio IC50 [1] was 31 and the Ratio IC50 [3] was 131.

N#Cc1c2c(c(O)c3ncc(Cc4cccc(Cl)c4F)cc13)C(=O)N1CCC[C@H]1C2 gave a CC50 [2] of 50 µM, a Ratio IC50 [1] of 1.4 and a Ratio IC50 [3] of 2.8.

With N#Cc1c2c(c(O)c3ncc(Cc4cccc(Cl)c4F)cc13)C(=O)N1CCC[C@@H]1C2 the CC50 [2] was 12.8 µM, the Ratio IC50 [1] was 0.8 and the Ratio IC50 [3] was 1.5.

Work on NC(=O)c1c2c(c(O)c3ncc(Cc4cccc(Cl)c4F)cc13)C(=O)N1CCCC[C@H]21 yielded a CC50 [2] of 24.4 µM, a Ratio IC50 [1] of 1.4 and a Ratio IC50 [3] of 2.8. The clearance [5] was 2.8 mL/min/kg, the clearance [6] was 1.4 mL/min/kg and the half-life [7] was 7.2 h. It also gave a bioavailability [8] of 2%, a half-life [9] of 11.8 h and a bioavailability [10] of 14%. For the same molecule, the Papp [11] was 6 ×10⁻⁶ cm/s, the solubility [12] was 25 µM (≈ 11 µg/mL) and the CL (Rattus norvegicus) was 2%. It also gave a CL (Canis familiaris) of 5%.
